# Measurements taken from ChEMBL document CHEMBL4513216, “Probing the Open Global Health Chemical Diversity Library for Multistage-Active Starting Points for Next-Generation Antimalarials” (ACS Infect Dis, 2020).
# Assay: Toxicity liver stage against HepG2, at 10uM
# Type: cell-based
# Parameters: test concentration 10 uM, cell line HepG2-A16-CD81EGFP
# Conditions: human, HepG2-A16-CD81EGFP cells; read-out: INHIBITION
# Method in brief: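 Uninfected HepG2-A16-CD81EGFP cells, 3 × 10^3 per well, 1536-well, plated on prespotted compound at 10 μM final, parasite-free screening media added to match infected plates; puromycin 10 μM positive, DMSO 0.5% negative; run in parallel with 48 h PbLuc assay at 37 °C, 5% CO2; viability by CellTiter-Glo luminescence, normalized to controls.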
row,Compound,cytotoxicity at 10 µM
1,O=C(NC[C@H]1OC[C@@H](NC2CCCCC2)[C@@H]1O)Nc1ccccc1,-11.6%
2,CC(C)(C)C(=O)N1C[C@@H](F)[C@@H](OCc2nc3ncccc3[nH]2)C1,2.97%
3,COc1ccc(Cl)c(-c2noc3ncn(CCC(=O)O)c(=O)c23)c1,7.25%
4,Cc1nnc(SCc2cc(=O)n3c4c(sc3n2)CCCC4)[nH]1,-9.67%
5,CCS(=O)(=O)Nc1ccc2c(c1)OCC(C)(C)C(=O)N2C,-17.2%
6,COCCNC(=O)Cn1cc(OCc2ccc(F)cc2)c(=O)cc1C,-3.04%
7,CSc1ncccc1C(=O)NCCC(O)c1cccs1 (stereo unspecified),-4.68%
8,O=C(Nc1cccnc1)c1ccc(-n2cncn2)nn1,4.48%
9,CNC(=O)CS(=O)(=O)C1CCN(S(=O)(=O)c2ccccc2Cl)CC1,11.7%
10,CN(C)CCN1C(=O)CCCC12CCCN(Cc1ccc[nH]1)C2 (stereo unspecified),-10.1%
11,Cc1noc(C)c1CN1CCCC2(CCN(C(=O)N3CCOCC3)C2)C1 (stereo unspecified),3.35%
12,O=C(C1CCCO1)N1CCCn2c(nnc2Cn2cccc2)C1 (stereo unspecified),16.4%
13,Cc1nnc([C@H]2C[C@H]3OCC[C@H]3N(S(=O)(=O)C3CC3)C2)o1,-4.11%
14,CCCc1ccc(N2CCN(Cc3nc4ccccc4n3C)CC2)cc1,7.06%
15,CC(C)(C)n1cc(C(=O)NCCCn2ccnc2)c2cccnc21,0.698%
16,O=C(c1ccno1)N1CCC2(CC1)C(=O)N(CC1CC1)c1ccccc12,7.85%
17,c1csc(CN2CC[C@H]3C[C@H](c4ccncn4)O[C@@H]3C2)c1,1.17%
18,CCCN(C(=O)CCS(=O)(=O)Cc1ccccc1)c1cccc(C)c1,-2.67%
19,CCc1ccc(NC(=O)c2n[nH]c(-n3cnnc3)n2)cc1,4.68%
20,CCN1CCCC(O)(CNCc2ccccn2)C1 (stereo unspecified),-5.69%
21,c1ccc(-c2nn3c(CN4CCOCC4)nnc3s2)nc1,9.9%
22,CC(=O)N1CCC1c1nc(-c2ccc(C)s2)no1 (stereo unspecified),-1.78%
23,Cn1cc(CN2CCCCC2c2ccc(-c3cnn(C)c3)nc2)cn1 (stereo unspecified),9.25%

row,Compound,cytotoxicity at 10 µM
1,CN(C)C(=O)C1CN(c2ncccn2)CCN1C (stereo unspecified),-0.419%
2,Cc1nccc(N2CCN(C3CCOCC3)CC(C(=O)N(C)C)C2)n1 (stereo unspecified),2.12%
3,Cc1ncc(CN2CCC(c3nc(O)cc(-c4ccsc4)n3)CC2)cn1,-11.8%
4,O=C(CC1CCN(CCc2ccccc2)CC1)NC1CCOCC1,3.31%
5,CCCC(=O)N1CCCC(c2cc3cccnc3c(O)n2)C1 (stereo unspecified),7.53%
6,CC(=O)N1CCC2(CC1)CC(NS(C)(=O)=O)c1ccccc1O2 (stereo unspecified),5.53%
7,Cc1nc(C)c(CNC(=O)NC2CC(C)(C)OC2(C)C)s1 (stereo unspecified),-0.864%
8,CSc1ccc(C(=O)N(c2ccc(F)cn2)C2CCOCC2)o1,-10.7%
9,CC(=O)Nc1ccc(SCC(O)COCc2ccc3c(c2)OCO3)cc1 (stereo unspecified),3.56%
10,O=C(CC1OCCc2ccccc21)NCCn1cccc1 (stereo unspecified),1.71%
11,Cc1ocnc1CNC(=O)Nc1ccc(N2CCOC(C)C2)cc1 (stereo unspecified),-2.8%
12,Cc1cccc(C)c1CN1C(=O)CC2(CCSC2)C1=O (stereo unspecified),14.9%
13,COc1c(C2CCCN2CCOc2ccccc2C#N)c(C)nn1C (stereo unspecified),2.59%
14,CCS(=O)(=O)c1ccc(N2CCC(NC(=O)NC(C)CO)CC2)cc1 (stereo unspecified),13.9%
15,CCOc1c(Cl)cccc1NS(=O)(=O)c1cc(C)c(C(=O)O)s1,2.13%
16,CS(=O)(=O)Cc1ccc(C(=O)N2CCCC(n3cncn3)C2)o1 (stereo unspecified),-9%
17,CCOCCCC(=O)Nc1c(-c2ccc(F)cc2)ncn1C,-9.19%
18,Cc1nc(C)n(CC2CN(CCc3ccccc3Cl)CCO2)n1 (stereo unspecified),-0.431%
19,COCCCN(Cc1ccncc1)C(=O)CSc1ccc(F)cc1,0.807%
20,O=S(=O)(Cc1c(F)cccc1Cl)Cc1nnnn1C1CC1,-5.19%
21,CCC(=O)N1CCC(NC2CCSCC2)C1 (stereo unspecified),2.85%
22,CN(C)C(CNC(=O)N(Cc1ccco1)C1CC1)c1cccs1 (stereo unspecified),3.06%
23,Cc1occc1CNC(=O)Nc1ccc2nc(N3CCOCC3)oc2c1,9.5%

row,Compound,cytotoxicity at 10 µM
1,COc1ccc(C2(NC(=O)C3CC(=O)N(C)C3)CCCC2)cc1 (stereo unspecified),14.7%
2,Cn1cc(CNc2ccc(CCO)cc2)c(-c2ccncc2)n1,5.82%
3,COCC(=O)Nc1cc(Br)cnc1OCC(F)(F)F,-5.6%
4,CCN(C)CC1CCN(c2ncc(Br)cn2)C1 (stereo unspecified),-2.55%
5,CC(NCCCN1CCCN(C)CC1)C(C)(C)C (stereo unspecified),29.9%
6,Cc1cc(F)cc(S(=O)(=O)Nc2ccn(CCCC#N)n2)c1,18%
7,CCn1c(CN2CCOC(Cn3cccn3)C2)nc2c(F)cccc21 (stereo unspecified),-3.43%
8,CCc1noc(CN(C)CCC(=O)Nc2ccccc2C#N)n1,9.69%
9,COc1ccc(S(=O)(=O)Cc2cc(C)on2)cc1,7.55%
10,NC(=O)C1CCCN1Cc1ccccc1NC(=O)Cc1cccs1 (stereo unspecified),7.31%
11,CC(C)C(C)NC(=O)CCN1C(=O)CCc2cc(F)ccc21 (stereo unspecified),8.91%
12,COc1ccccc1CN(Cc1nc2c(cnn2C)c(=O)[nH]1)C1CC1,15%
13,CC(C)(O)CNc1ccc(C#N)c(C(F)(F)F)c1,1.23%
14,CCc1nc(C2CCCN2C(=O)CCCOc2cccc(F)c2)no1 (stereo unspecified),11.1%
15,Cc1noc([C@H]2C[C@@H]3CCN(C(=O)c4cccn4C)C[C@H]3O2)n1,-103%
16,CN(Cc1nc(-c2ccccc2)no1)Cc1cnc(N2CCOCC2)s1,-1.48%
17,Cc1ccccc1N1CCN(C(=O)c2cnc(N(C)C)nc2C)C(C)C1 (stereo unspecified),15.3%
18,N[C@H]1CN(C(=O)c2ccc(Cl)cc2F)C[C@@H]1C1CC1,-44.3%
19,CN(C)[C@H]1CCN(c2ccnc(C(=O)NCc3ccco3)c2)C1,4.12%
20,COCC1CCN(C(=O)c2cn(Cc3cccc(C(F)(F)F)c3)nn2)C1 (stereo unspecified),-0.695%
21,c1cnn(CCC2CCCCN2Cc2cnc(C3CCCCC3)nc2)c1 (stereo unspecified),0.106%
22,CC1CN(CCC(=O)NCCc2cccnc2)Cc2ccccc2O1 (stereo unspecified),-3.34%
23,CC(C)(O)CCc1cccc(C(=O)NCC2COCCO2)c1 (stereo unspecified),-6.38%

row,Compound,cytotoxicity at 10 µM
1,CCN(CCn1cccn1)Cc1nc(-c2cc(F)ccc2F)oc1C,-1.57%
2,FC(F)(F)C1CN(Cc2cnc3c(-c4ccccc4)cnn3c2)CCO1 (stereo unspecified),-2.34%
3,CC(C(=O)N(C)Cc1noc(C2CCC2)n1)N1CCc2ccccc2C1 (stereo unspecified),-79.1%
4,COc1cccc(OC)c1OCCN1C(=O)CCNC1=O,-7.89%
5,CC(C)c1nccn1Cc1cc(C(=O)NCC(C)n2ccnc2)n[nH]1 (stereo unspecified),-0.419%
6,N#Cc1ccc(Oc2cc(F)c(CN3CCCC3)c(F)c2)nc1,-8.74%
7,CNc1ncccc1C(=O)N1CCN(C)C2(CCN(C)CC2)C1,7.16%
8,CNC(=O)[C@@H]1C[C@@H](NC(=O)c2cn(C)nc2C)CN1Cc1sccc1C,-5.58%
9,CCSCCn1c(=O)n(Cc2ccc(F)cc2)c2ncc(C(=O)O)cc21,-2.54%
10,Cc1cc(C)n(CCCN(C)C(=O)CN2CC3(CCNCC3)OC2=O)n1,5.25%
11,Cc1nc(O)cc(CCNc2nc(N(C)C)nc(C)c2C)n1,-3.03%
12,COc1ccc(F)c(CN2CCCC(c3cc(O)nc(C)n3)C2)c1 (stereo unspecified),7.3%
13,CCc1nc(CNc2ccc(-c3nc(C4CC4)no3)cn2)no1,-6.14%
14,CN(C)C(=O)c1ccc(N2CCC3(CCC(=O)N(CCO)C3)CC2)nc1,3.8%
15,CC(C)C(=O)N1CCC(c2nc3c([nH]2)CCCNC3=O)CC1,1.74%
16,CCCC1(CO)CCCN(c2ncnc3c2c(C)nn3C)C1 (stereo unspecified),2.72%
17,Cc1cccc(-c2nccn2C2CC(=O)N(C(C)C)C2)n1 (stereo unspecified),5.62%
18,OC1(CNCc2noc(Cc3ccccc3)n2)CCCNC1 (stereo unspecified),5.19%
19,CCc1cc(N(C)Cc2ncc[nH]2)nc(N2CCOCC2)n1,-1.61%
20,Cc1ccc(S(=O)(=O)NC2CC2)cc1C,-10.6%
21,CC(C)N(Cc1ccccn1)Cc1nc2c(cnn2C)c(=O)[nH]1,-6.42%
22,Cc1nc(C)c(CC(=O)Nc2nnc(C(C)C)s2)c(=O)[nH]1,-7.16%
23,Cc1nc(CN2CCCC(N(C)CCc3ccncc3)C2)no1 (stereo unspecified),-6.93%

row,Compound,cytotoxicity at 10 µM
1,Cc1cc(CN2CCCC2c2noc(C)n2)no1 (stereo unspecified),2.48%
2,Cc1ccc(N2CCCC(NCC(=O)NC3CCOCC3)C2)nn1 (stereo unspecified),3.08%
3,COc1cccc(COCC(=O)N2CCCC(c3cc(C)[nH]n3)C2)c1 (stereo unspecified),-6.81%
4,O=C(c1cc(F)ccc1F)C1CCN(C(=O)c2cccnc2O)CC1,-3.99%
5,O=C(NCc1ccc(Cl)cc1)N1CCN(CC(O)C2CC2)CC1 (stereo unspecified),8.66%
6,CNCC1CCC(c2cc(CN(C)C(=O)c3cnccn3)n(C)n2)CC1 (stereo unspecified),-5.1%
7,Cc1ccsc1CN1CCC2(CC1)CC(OCc1cccnc1)CO2 (stereo unspecified),3.45%
8,COc1cc(N2CCC3(CC2)CC(N2CCN(C)CC2)CO3)ncn1 (stereo unspecified),-9.11%
9,c1ccc(CN2Cc3[nH]nc(COc4cccnc4)c3C2)nc1,-109%
10,COc1ccc(OC)c(CN(Cc2ccco2)Cc2[nH]cnc2C)c1,-2.51%
11,OCCN1CC2(CCN(CC3CC3)CC2)c2ccccc21,6.4%
12,O=S(=O)(NC1CCC12CCN(CC1CC1)CC2)c1ccccc1 (stereo unspecified),-7.82%
13,Cc1noc(C)c1CN1CCc2ncnc(-c3cccnc3)c2CC1,-97.9%
14,Cn1ccnc1C(=O)N1CCC2(CCN2Cc2ccc(F)cc2)C1 (stereo unspecified),-97%
15,Cc1nn(C)c(N(C)C)c1CNCc1cccnc1-n1cncn1,-0.313%
16,COCCN(C)C[C@@H]1CCC[C@@H]2CN(c3ncccn3)C[C@@H]21,4.79%
17,O=C(c1ccnnc1)N1CCN2C[C@H](Oc3cccc(F)c3)C[C@H]2C1,-1.96%
18,COCc1nn(CC2CC2)c2c1CN(Cc1ccco1)CC2,2.35%
19,O=c1occ(CN2CCCCCC2)c(O)c1CN1CCCCCC1,-8.1%
